Assay results: ChEMBL document CHEMBL4130564, “Indolylalkyltriphenylphosphonium Analogues Are Membrane-Depolarizing Mycobactericidal Agents” (ACS Med Chem Lett, 2017)
Calls of active or inactive are those of the source. No cut-off for these calls is given here.

Tests used:
[1] = system: Mycobacterium tuberculosis; test: Bactericidal activity against Mycobacterium bovis BCG ATCC 35734 assessed as reduction in membrane potential by measuring red to green fluorescent ratio at 100 uM measured at 3 hrs by DiOC2-dye based fluorescence assay; assay type: functional, organism-based; conditions: BCG str. ATCC 35743
[2] = system: Mycobacterium tuberculosis; test: Bactericidal activity against Mycobacterium bovis BCG ATCC 35734 assessed as suppression of reductive capacity by measuring decrease in formazan formation at 100 uM after 0.5 to 1 hr by MTT reduction assay; assay type: functional; parameters: scale not given: the % may be the effect or the level left
Procedure, shortened: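 BCG cultures exposed to 0.2–100 μM for 30 min and 1 h, then MTT added; formazan production read at 595 nm against drug-free basal absorbance; CCCP 100 μM reference; representative of two independent experiments.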

`N#CC(C#N)=NNc1cccc(Cl)c1` [CARBONYL CYANIDE M-CHLOROPHENYLHYDRAZONE] was tested, and the Activity [1] was “Active” and the Activity [2] was 50%.
